T cruzi repl: T. cruzi replication inhibition. inhibition, % (no concentration beside the values). 300,000 compounds, 1.4% hits. T. cruzi beta-gal in NIH3T3, luminescence, 90 h;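 active = mean inhibition across valid replicates above about 55%, limit read from the data; inconclusive = mean below that limit but half or more replicates reach it; inactive = mean below it, under half of replicates reach it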;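 also: signal also drops with host cell toxicity which is not excluded here; higher percent means less beta-gal luminescence so fewer parasites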
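Read-out: Parasite load inhibition, % | Test system: Mouse NIH/3T3 fibroblasts infected with β-gal-expressing T. cruzi Tulahuen C4 | Amount: 5,000 cells/well | Medium: DMEM, 2% fetal bovine serum | Signal: GalScreen β-gal luminescence, detergent lysis, 60 min | Timing: 3 h attach, ≥90 h co-culture | Also added: Tulahuen C4 trypomastigotes, 5000/well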
Efflux pump mplx: antifungal efflux pump inhibition, Nile Red retention. S. cerevisiae Candida pump triplex. 330,000 compounds, 0.44% hits. inhibition, % at 10 µM;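 active = plate passing quality check with inhibition over a set limit, or well fluorescence over plate mean plus 4 SD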;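 also: Nile Red retained in pooled yeast measured as flow cytometry median fluorescence; higher means more Nile Red kept so more efflux inhibition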
HDAC3 inhib: human HDAC3 inhibition. 320,000 compounds, 0.15% hits. inhibition, % at 8.3 µM. O15379. recombinant HDAC3, fluorogenic peptide/trypsin coupled, fluorescence; in the data active = inhibition above about 26%, passing the limit was not always enough; inconclusive = no clear call, values can overlap the other calls
Target sequence (O15379 whole entry, looked up): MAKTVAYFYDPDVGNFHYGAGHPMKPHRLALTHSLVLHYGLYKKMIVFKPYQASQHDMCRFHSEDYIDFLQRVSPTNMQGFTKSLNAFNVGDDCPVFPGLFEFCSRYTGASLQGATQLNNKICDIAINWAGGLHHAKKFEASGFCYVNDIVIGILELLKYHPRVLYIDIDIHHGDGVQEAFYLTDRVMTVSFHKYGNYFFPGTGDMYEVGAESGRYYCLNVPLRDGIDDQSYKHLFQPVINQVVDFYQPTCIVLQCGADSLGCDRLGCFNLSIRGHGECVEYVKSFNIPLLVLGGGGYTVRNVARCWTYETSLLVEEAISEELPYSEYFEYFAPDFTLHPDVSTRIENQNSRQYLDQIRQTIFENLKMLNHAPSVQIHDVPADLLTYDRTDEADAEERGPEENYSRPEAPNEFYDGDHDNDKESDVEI
AI-2 QS modul: modulators of Vibrio harveyi AI-2 quorum sensing system; Vibrio harveyi JMH597 AI-2 luminescence/OD600 ratio, 9 h; hits give low values; strain lacks LuxN and CqsS sensors; 0 = neutral-control median; activity change, % at 7.5 µM; 300,000 compounds, 0.4% hits; AID 2094; in the data active = activity change below about -75%, passing the limit was not always enough; inconclusive = no clear call, values can overlap the other calls;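 also: luminescence divided by OD600 gain over 9 h not by final OD600 alone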
PolyA inh: blocks polyadenylation in yeast reporter cells | S. cerevisiae SKY197-pL101 polyadenylation reporter, beta-gal luminescence; efflux-impaired pdr1/pdr3 knockout yeast; score 100 = 6 SD above DMSO | activity score, % at 12 µM | 300,000 compounds, 0.02% hits;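 active = lowest replicate activity score at least 50, where 100 means six control SD above control mean; inconclusive = lowest score under 50 but half or more replicates reach 50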;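 also: yeast exposed to compound for 9 h at 30 °C; higher score means more reporter readthrough which indicates perturbed polyadenylation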
A number is an active result; - = inactive; ? = inconclusive; . = no result shown. Rows were chosen to be rich in hits. Some 2.2% of all compounds tested hit in one or more screens of this group.

SMILES | T cruzi repl | Efflux pump mplx | HDAC3 inhib | AI-2 QS modul | PolyA inh
O=C(Cn1cnc2cc([N+](=O)[O-])ccc2c1=O)Nc1ccccc1Cl | - | - | - | - | -
CCCCCn1c(N2CCC(Cc3ccccc3)CC2)nc2c1c(=O)[nH]c(=O)n2C | 57 | - | - | - | -
O=C(Cn1cnc2cc([N+](=O)[O-])ccc2c1=O)Nc1ccc2c(c1)CCC2 | 64 | - | - | - | -
O=[N+]([O-])c1cc(-c2n[nH]c(-c3ccccc3)n2)cc([N+](=O)[O-])c1 | 72 | - | - | - | -
CSc1ccccc1NC(=S)N/N=C/c1cccn1Cc1cccc(C)c1 | 65 | - | . | - | -
COc1ccc(C(=O)NCCNc2nc3ccc(C)cc3cc2C#N)cc1OC | - | - | - | - | -
CCOC(=O)/C(=N/Nc1ccccc1)c1csc(Nc2ccccc2)n1 | 62 | - | - | - | -
COc1cccc(/C=C/c2nc(C#N)c(NCC(C)C)o2)c1 | - | - | - | - | -
O=C(c1ccc([N+](=O)[O-])s1)N1CCc2ccccc2C1 | 84.0 | - | - | - | -
O=C(NCc1cccc(C(F)(F)F)c1)N1CCN(C(=O)c2ccccc2)CC1 | . | - | - | . | .
COC(=O)[C@H](CC(C)C)NS(=O)(=O)N(Cc1ccccc1)[C@@H](CC(C)C)C(=O)OC | . | - | 31 | . | .
Cc1ccccc1NC(=O)NC1(C(=O)NCc2ccco2)CCCCC1 | - | - | - | - | -
CCn1c(=O)ccc2cc([N+](=O)[O-])ccc21 | - | - | - | - | -
O=C(COC(=O)c1ccc(F)cc1F)Nc1ccc(Cl)cn1 | . | - | - | . | .
CN(C)c1ccc(CNCC2CCCO2)cc1 (configuration not stated) | - | - | - | - | -
O=C1OC(c2ccc(F)cc2)=C/C1=C\c1ccc([N+](=O)[O-])o1 | 66 | - | - | - | -
O=C(Nc1sc2c(c1C(=O)NCC(O)CO)CCCC2)c1ccccc1 (configuration not stated) | - | - | - | - | -
COc1cccc(-c2nc(N3CCN(C)CC3)c3ccccc3n2)c1O | 55 | - | . | - | -
CCCCn1c(N)c(N(CC(C)C)C(=O)c2cc(-c3ccc(F)cc3)nc3ccccc23)c(=O)[nH]c1=O | - | - | . | - | -
Nc1c(-c2ccccc2)c(CSc2nc3ccccc3[nH]2)nn1-c1cccc(Cl)c1 | 65.9 | - | - | - | -
CCN(CC)CCN(C(=O)c1ccc(S(=O)(=O)N(C)C2CCCCC2)cc1)c1nc2c(C)cccc2s1 | - | - | - | - | -
O=C(NC(N1CCOCC1)C(Cl)(Cl)Cl)c1ccccc1Cl (configuration not stated) | - | - | - | - | -
O=C(Cn1c(C(=O)N2CCN(C3CCCCC3)CC2)cc2sccc21)c1ccccc1 | 76 | - | - | - | -
Cn1cc(Br)c(C(=O)NNC(=O)c2ccc(Br)cc2)n1 | . | - | - | . | .
C[C@H](NC(=O)c1ccc(Cl)cc1)C(=O)NNC(=O)c1cccs1 | . | - | - | . | .
SMILES | T cruzi repl | Efflux pump mplx | HDAC3 inhib | AI-2 QS modul | PolyA inh
CCOC(=O)c1sc(=S)n(Cc2ccccc2)c1N | - | - | - | -86 | -
Cc1ccccc1Nc1nc(NCc2ccco2)c2ccccc2n1 | 58 | - | - | - | -
CCCC(=O)OCCNc1cc(Sc2nccn2C)c2nonc2c1[N+](=O)[O-] | 61 | - | - | - | -
Cc1nc(N)c(C#N)c(-c2ccccc2)c1C | - | - | - | - | -
NNC(=O)c1ccc(Cn2cccn2)o1 | - | - | - | - | -
CN(C)CCCOC(=O)c1ccc(Cl)cc1Cl | 62 | - | - | - | -
C(=N\Nc1nc(Nc2ccccc2)nc(N2CCOCC2)n1)/c1c[nH]c2ccccc12 | 72.3 | - | - | - | -
O=C1CCCN1C(=O)CSc1nnnn1-c1cccc(F)c1 | . | - | - | . | .
Cc1cc(NS(=O)(=O)c2ccc(CC(C)C)cc2)no1 | - | - | - | - | -
